Consider 18 compounds from ChEMBL document CHEMBL1140161, “Structure-activity relationships in 1,4-benzodioxan-related compounds. 9. From 1,4-benzodioxane to 1,4-dioxane ring as a promising template of novel alpha1D-adrenoreceptor antagonists, 5-HT1A full agonists, and cytotoxic agents” (J Med Chem, 2008).

For test [1], the target named is T1, Alpha-1A adrenergic receptor (Rattus norvegicus) (UniProt P43140).
T1 sequence (whole entry): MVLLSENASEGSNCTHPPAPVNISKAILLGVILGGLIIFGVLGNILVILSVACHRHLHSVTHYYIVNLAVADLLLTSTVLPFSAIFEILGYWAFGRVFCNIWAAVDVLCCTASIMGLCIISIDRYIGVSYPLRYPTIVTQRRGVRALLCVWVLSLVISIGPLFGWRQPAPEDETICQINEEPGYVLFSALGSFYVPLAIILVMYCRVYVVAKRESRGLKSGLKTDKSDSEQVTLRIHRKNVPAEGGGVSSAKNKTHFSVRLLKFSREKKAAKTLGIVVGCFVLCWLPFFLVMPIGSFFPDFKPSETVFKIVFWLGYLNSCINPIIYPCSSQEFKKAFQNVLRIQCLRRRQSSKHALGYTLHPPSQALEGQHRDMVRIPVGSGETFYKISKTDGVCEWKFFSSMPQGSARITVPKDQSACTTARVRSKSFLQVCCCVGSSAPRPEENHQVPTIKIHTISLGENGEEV
The test can be described thus: Antagonist activity at alpha1A adrenoceptor in Wistar rat prostatic vas deferens assessed as inhibition of (-)-noradrenaline-induced contraction after 30 mins. In kind it is functional, tissue-based.

The test system of test [2] is PC-3. The test is described as follows: Cytotoxicity against human PC3 cells after 48 hrs by SRB assay. Type of test: functional. As to conditions: for GI50 / TGI / CC50: PC-3, 48 h; for CC50: read-out: LC50 (the source's name). An outline of the steps:
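PC-3 human prostate cancer cells. Growth measured by sulforhodamine B staining following the NCI protocol. […] Values are means of quadruplicate determinations ± standard error (n = 5).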

Test [3] concerns the target T2, Alpha-1B adrenergic receptor (Rattus norvegicus) (UniProt P15823).
T2 sequence (whole entry): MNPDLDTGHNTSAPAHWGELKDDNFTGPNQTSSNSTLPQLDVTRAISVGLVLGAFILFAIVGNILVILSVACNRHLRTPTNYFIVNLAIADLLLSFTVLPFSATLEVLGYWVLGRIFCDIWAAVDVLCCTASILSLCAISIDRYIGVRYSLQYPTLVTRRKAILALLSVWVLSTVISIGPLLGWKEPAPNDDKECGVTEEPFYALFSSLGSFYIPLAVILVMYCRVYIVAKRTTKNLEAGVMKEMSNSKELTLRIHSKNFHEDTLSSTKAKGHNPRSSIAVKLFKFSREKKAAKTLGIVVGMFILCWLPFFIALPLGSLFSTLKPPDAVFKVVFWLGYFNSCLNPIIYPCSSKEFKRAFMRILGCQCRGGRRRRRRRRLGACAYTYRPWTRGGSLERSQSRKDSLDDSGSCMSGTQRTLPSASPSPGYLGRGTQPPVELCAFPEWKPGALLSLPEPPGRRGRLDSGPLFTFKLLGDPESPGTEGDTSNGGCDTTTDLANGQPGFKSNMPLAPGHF
The test is described as follows: Antagonist activity at alpha1B adrenoceptor in Wistar rat spleen assessed as inhibition of (-)-phenylephrine-induced contraction after 30 mins. Type of test: functional, tissue-based.

In test [4] the target is T3, 5-hydroxytryptamine receptor 1A (Homo sapiens) (UniProt P08908).
T3 sequence (whole entry): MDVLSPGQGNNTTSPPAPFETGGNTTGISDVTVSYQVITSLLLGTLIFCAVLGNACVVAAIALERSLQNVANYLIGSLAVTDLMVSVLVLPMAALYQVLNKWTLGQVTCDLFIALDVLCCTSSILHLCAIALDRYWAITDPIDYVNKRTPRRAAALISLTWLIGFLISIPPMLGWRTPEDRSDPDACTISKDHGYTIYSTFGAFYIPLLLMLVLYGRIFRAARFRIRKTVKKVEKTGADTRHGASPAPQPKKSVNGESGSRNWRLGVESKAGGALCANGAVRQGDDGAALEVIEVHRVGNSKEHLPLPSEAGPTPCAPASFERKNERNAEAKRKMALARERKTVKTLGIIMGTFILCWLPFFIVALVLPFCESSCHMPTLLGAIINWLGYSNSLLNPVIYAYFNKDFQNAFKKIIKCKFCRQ
The test is described as follows: Agonist activity at human cloned 5HT1A receptor expressed in HeLa cell membrane assessed as stimulation of [35S]GTPgammaS binding relative to 5-hydroxytryptamine. Type of test: functional, cell membranes. An outline of the steps:
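Activation measured as [35S]GTPγS binding in membranes from HeLa cells expressing cloned human 5-HT1A receptor. pD2 is the negative log of agonist concentration giving 50% of maximal stimulation, from two to three experiments agreeing within 20%. Efficacy is given relative to 5-HT.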

For test [5], the target named is T3, 5-hydroxytryptamine receptor 1A (Homo sapiens). The test can be described thus: Agonist activity at human cloned 5HT1A receptor expressed in human HeLa cell membrane assessed as stimulation of [35S]GTPgammaS binding. In kind it is functional, cell membranes. The procedure, abridged:
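Membranes from HeLa cells expressing cloned human 5-HT1A receptor; agonist-stimulated [35S]GTPγS binding measured. pD2 is the negative log of the agonist concentration giving 50% of maximal [35S]GTPγS binding stimulation; values from two to three experiments.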

Test [6] has as its system PC-3. The test can be described thus: Induction of apoptosis in human PC3 cells assessed as translocation of phosphatidylserine at 50 uM after 48 hrs by annexin V-FITC staining and cytofluorimetric analysis. Type of test: functional. The procedure, abridged:
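PC-3 prostate cancer cells exposed to compound for 48 h, then stained with annexin V-FITC to detect externalized phosphatidylserine. Read-out by flow cytometry as mean fluorescence intensity (MFI), against untreated and vehicle-treated cells.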

Active and inactive are the calls of the source. No cut-off for these calls is given here. A value given as a limit tells only on which side of the number the result lay.

Turning to `COc1ccccc1OCCNC[C@@H]1COC(c2ccccc2)(c2ccccc2)CO1`, the pKb in test [1] is 6.37. Also, in the test on PC-3 [2], halving of growth (GI50) required 7.8 µM, total growth inhibition (TGI) required 16.1 µM and the CC50 worked out at 35.8 µM. The negative-log Kb (pKb) in test [3] turned out to be 6.81.
Consider `COc1ccccc1OCCNC[C@@H]1COC[C@H](c2ccccc2)O1` (relative stereo), for which the pKb in test [1] worked out at 6.57. In the test with PC-3 [2], the GI50 turned out to be 79 µM, the TGI was found to be 158 µM and the CC50 came to 251 µM. In addition, the pKb in test [3] was determined as 7.4. Besides, the %max in test [4] was determined as 78.1.
On to `COc1cccc(OC)c1OCCNC[C@@H]1COC[C@@H](c2ccccc2)O1` (relative stereo), for which the negative-log Kb (pKb) in test [1] came to 5.8. In the test with PC-3 [2], it took 112 µM to inhibit growth by half (GI50), the concentration for total growth inhibition (TGI) was 199 µM and the CC50 worked out at 288 µM. The negative logarithm of the Kb (pKb) in test [3] came to 5.75.
Turning to `COc1ccccc1OCCNC[C@@H]1COCC(c2ccccc2)(c2ccccc2)O1`, the pKb in test [1] is 6.65. Besides, in the test with PC-3 [2], the GI50 was 6.3 µM, net growth stopped (TGI) at 15.4 µM and the CC50 is 35.1 µM. In addition, in test [3], the negative logarithm of the Kb (pKb) was 6.86. Moreover, the %max in test [4] was determined as 81.5. In test [5], the pD2 came to 9.4.
Regarding `c1ccc(OCCNC[C@@H]2COC[C@@H](c3ccccc3)O2)cc1` (relative stereo), in test [1], the negative-log Kb (pKb) worked out at 7.21. Also, in the test on PC-3 [2], the GI50 came out at 158 µM, total growth inhibition (TGI) required 223 µM and the CC50 is more than 300 µM. In test [3], the negative-log Kb (pKb) was found to be 6.88.
For the compound `COc1ccccc1OCCNC[C@@H]1CO[C@@H](c2ccccc2)CO1` (relative stereo), in test [1], the negative logarithm of the Kb (pKb) worked out at 7.1. In the test on PC-3 [2], the result was inactive and growth was halved (GI50) at 30.1 µM. In test [3], the pKb turned out to be 7.44.
Regarding `c1ccc(OCCNC[C@@H]2COCC(c3ccccc3)(c3ccccc3)O2)cc1`, in test [1], the negative-log Kb (pKb) worked out at 6.93. For the same compound, in the test with PC-3 [2], the GI50 amounted to 1 µM, the TGI is 3.9 µM and the CC50 turned out to be 6.2 µM. Besides, the negative logarithm of the Kb (pKb) in test [3] worked out at 7.84. Besides, the %max in test [4] worked out at 77.1. In the test with PC-3 [6], the Flu intensity came to 76.98. Further, the pD2 in test [5] was 9.11.
As for `COc1cccc(OC)c1OCCNC[C@@H]1COC(c2ccccc2)(c2ccccc2)CO1`, the negative logarithm of the Kb (pKb) in test [1] turned out to be 6.08. Also, in the test with PC-3 [2], it took 19.9 µM to inhibit growth by half (GI50), total growth inhibition (TGI) required 31.6 µM and the CC50 was 40 µM. For the same compound, in test [3], the pKb came out at 5.74.
For the compound `COc1cccc(OC)c1OCCNC[C@@H]1COC[C@H](c2ccccc2)O1` (relative stereo), in test [1], the negative-log Kb (pKb) was determined as 6.42. Further, in the test with PC-3 [2], the GI50 was 79.4 µM, the TGI is 178 µM and the CC50 was found to be 282 µM. Further, in test [3], the negative logarithm of the Kb (pKb) stood at 5.84.
Regarding `COc1cccc(OC)c1OCCNC[C@@H]1COCC(c2ccccc2)(c2ccccc2)O1`, the pKb in test [1] is 6.71. Besides, in the test with PC-3 [2], the concentration for 50% growth inhibition (GI50) is 25.1 µM, the TGI came out at 31.6 µM and the CC50 came to 35 µM. In test [3], the negative-log Kb (pKb) was 6.24. For the same compound, the %max in test [4] was determined as 106. Further, the pD2 in test [5] came out at 8.28.
Take `c1ccc(OCCNC[C@@H]2COC(c3ccccc3)(c3ccccc3)CO2)cc1`: in test [1], the negative-log Kb (pKb) is 6.15. In the test on PC-3 [2], growth was halved (GI50) at 9.9 µM, net growth stopped (TGI) at 19.4 µM and the CC50 was 45.2 µM. The negative-log Kb (pKb) in test [3] was determined as 6.28.
On the same counts, the results for `c1ccc(OCCNC[C@@H]2CO[C@@H](c3ccccc3)CO2)cc1` (relative stereo) are 7, 177 µM, 252 µM, more than 300 µM and 6.97.
On the same counts, the results for `c1ccc(OCCNC[C@@H]2CO[C@H](c3ccccc3)CO2)cc1` (relative stereo) are 6.89, 190 µM, 239 µM, more than 300 µM and 6.68.
Turning to `COc1cccc(OC)c1OCCNC[C@@H]1CO[C@@H](c2ccccc2)CO1` (relative stereo), in test [1], the pKb was determined as 7.21. Moreover, in the test with PC-3 [2], the result was inactive and growth was halved (GI50) at 29 µM. Also, the negative logarithm of the Kb (pKb) in test [3] stood at 7.02.
As for `COc1ccccc1OCCNC[C@@H]1COC[C@@H](c2ccccc2)O1` (relative stereo), the pKb in test [1] turned out to be 7.22. Also, in the test on PC-3 [2], the 50% growth inhibitory concentration (GI50) came out at 199 µM, the total growth inhibition concentration (TGI) turned out to be 251 µM and the CC50 is more than 300 µM. In addition, the pKb in test [3] amounted to 7.96.
In the same order, the values of `COc1cccc(OC)c1OCCNC[C@@H]1CO[C@H](c2ccccc2)CO1` (relative stereo) are 5.96, 199 µM, 251 µM, more than 300 µM and 6.7.
With `c1ccc(OCCNC[C@@H]2COC[C@H](c3ccccc3)O2)cc1` (relative stereo), the pKb in test [1] stood at 6.72. Further, in the test on PC-3 [2], the GI50 came out at 158 µM, the total growth inhibition concentration (TGI) is 223 µM and the CC50 was 281 µM. Also, the negative-log Kb (pKb) in test [3] worked out at 7.12.
`COc1ccccc1OCCNC[C@@H]1CO[C@H](c2ccccc2)CO1` (relative stereo): the pKb in test [1] was found to be 6.47. Moreover, in the test on PC-3 [2], the GI50 was 199 µM, the concentration for total growth inhibition (TGI) was 251 µM and the CC50 is more than 300 µM. The pKb in test [3] was 6.89. Further, the %max in test [4] was found to be 85.5. In test [5], the pD2 was determined as 7.88.
